Laboratory results from ChEMBL document CHEMBL4043299, “Repurposing a Library of Human Cathepsin L Ligands: Identification of Macrocyclic Lactams as Potent Rhodesain and Trypanosoma brucei Inhibitors” (J Med Chem, 2018).
Active and inactive are the calls of the source. No cut-off for these calls is given here.

Tests used:
L6 = assay: Cytotoxicity against rat L6 cells after 72 hrs by Alamar blue assay; assay type: cell-based
In short: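 Rat skeletal myoblast L6 cells, growth inhibition; IC50 as average of at least 2 measurements.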

[1] = Selectivity index, ratio of IC50 for rat L6 cells to IC50 for bloodstream form of Trypanosoma brucei rhodesiense STIB 900; assay type: toxicity; settings: for selectivity ratio: L6 cells, read-out: Ratio IC50
In short: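 Ratio of L6 cell IC50 to T. b. rhodesiense STIB900 trypomastigote IC50.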

Rhodesain = Rhodesain (Trypanosoma brucei rhodesiense, UniProt Q95PM0); assay: Inhibition of Trypanosoma brucei rhodesiense rhodesain using Cbz-Phe-Arg-AMC as substrate by fluorimetric method
In short: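 Fluorescence-based protease assay. IC50 was converted to Ki by the Cheng-Prusoff equation. Values are the average of two measurements, each run in duplicate.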

Procathepsin L = Procathepsin L (Homo sapiens, UniProt P07711); assay: Inhibition of human CatL using Cbz-Phe-Arg-AMC as substrate measured over 30 mins by fluorimetric method
[2] = Selectivity index, ratio of Ki for human CatL to Ki for Trypanosoma brucei rhodesiense rhodesain
In short: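 Ki from IC50 via Cheng–Prusoff in fluorescence-based protease assay; index = Ki(hCatL)/Ki(RD); Ki as average of two measurements, each in duplicate.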

[3] = test system: Trypanosoma brucei rhodesiense; assay: Antitrypanosomal activity against bloodstream form of Trypanosoma brucei rhodesiense STIB 900 assessed as parasite growth inhibition after 72 hrs by Alamar blue assay; assay type: functional
In short: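 T. b. rhodesiense STIB900 bloodstream trypomastigotes; cell-growth inhibition read by Alamar blue; IC50 as average of at least 2 measurements.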

[4] = target: Rhodesain (Trypanosoma brucei rhodesiense) (UniProt Q95PM0); assay: Inhibition of Trypanosoma brucei rhodesiense rhodesain at 20 uM using Cbz-Phe-Arg-AMC as substrate by fluorimetric method relative to control
[5] = test system: Trypanosoma brucei rhodesiense; assay: Antitrypanosomal activity against bloodstream form of Trypanosoma brucei rhodesiense STIB 900 assessed as parasite growth inhibition incubated for 24 to 48 hrs followed by 72 hrs recovery by Alamar blue assay; assay type: functional
[6] = Drug uptake in bloodstream form of Trypanosoma brucei rhodesiense STIB 900 infected NMRI mouse blood at 25 mg/kg, ip bid administered for 4 consecutive days starting 3 days post infection measured at 1 hr post last dose; assay type: ADME, organism-based; settings: read-out: Drug uptake
[7] = Drug uptake in bloodstream form of Trypanosoma brucei rhodesiense STIB 900 infected NMRI mouse blood at 25 mg/kg, ip bid administered for 4 consecutive days starting 3 days post infection measured at 4 hrs post last dose; assay type: ADME, organism-based; settings: read-out: Drug uptake
[8] = test system: Trypanosoma brucei rhodesiense; assay: Antitrypanosomal activity against bloodstream form of Trypanosoma brucei rhodesiense STIB 900 infected in NMRI mouse assessed as reduction of parasitemia at 25 mg/kg, ip bid administered for 4 consecutive days starting 3 days post infection measured 24 hrs post last dose; assay type: functional, organism-based
In short: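 Mice infected with T. b. rhodesiense STIB900 (acute model); dosing from day 3 post-infection on four consecutive days, 25 mg kg⁻¹ i.p. twice daily, 0.1 mL/10 g; three infected-untreated controls; parasitaemia monitored by tail-snip blood smears twice weekly for two weeks, then weekly to day 60; relapse day recorded post-infection.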

[9] = Drug uptake in bloodstream form of Trypanosoma brucei rhodesiense STIB 900 infected NMRI mouse blood at 25 mg/kg, ip bid administered for 4 consecutive days starting 3 days post infection measured at 16 hrs post last dose; assay type: ADME, organism-based; settings: read-out: Drug uptake
Mdr1a = assay: Efflux ratio of permeability across pig LLC-PK1 cells expressing mouse Mdr1a at 1 uM after 3.5 hrs by LC-MS/MS analysis; assay type: ADME, cell-based, Sus scrofa
In short: (§1)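 Porcine kidney LLC-PK1 cells stably transfected with human ABCB1 (MDR1) or mouse Abcb1a (Mdr1a). Cells were grown with 10% FCS and 100 ng/mL colchicine and seeded on permeable inserts, then assayed on day 4. Compound was added at 1 μM to the apical or basolateral side, and transport was run in both directions in triplicate at 37 °C, 5% CO2. Donor and receiver were sampled at 3.5 h and quantified by LC–MS/MS. Lucifer yellow was used as the monolayer tightness control.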

MDR1 = assay: Efflux ratio of permeability across pig LLC-PK1 cells expressing human MDR1 at 1 uM after 3.5 hrs by LC-MS/MS analysis; assay type: ADME, cell-based, Sus scrofa; in short: as §1
[10] = test system: Trypanosoma brucei brucei; assay: Antitrypanosomal activity against Trypanosoma brucei brucei TC 221 assessed as parasite growth inhibition after 72 hrs by Alamar blue assay; assay type: functional; settings: TC 221, 72 h
[11] = Trypanosoma brucei, STIB 900, 72 h

Chain of Procathepsin L (P07711 whole entry): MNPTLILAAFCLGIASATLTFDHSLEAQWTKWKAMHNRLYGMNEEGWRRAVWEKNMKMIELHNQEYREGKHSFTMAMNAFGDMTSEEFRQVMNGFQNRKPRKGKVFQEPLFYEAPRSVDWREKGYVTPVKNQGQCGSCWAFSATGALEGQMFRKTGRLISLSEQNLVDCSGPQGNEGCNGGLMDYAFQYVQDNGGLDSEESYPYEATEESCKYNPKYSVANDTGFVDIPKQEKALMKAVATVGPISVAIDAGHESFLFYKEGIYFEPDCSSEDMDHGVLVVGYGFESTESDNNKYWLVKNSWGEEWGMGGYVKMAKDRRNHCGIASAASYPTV
Chain of Rhodesain (Q95PM0 whole entry): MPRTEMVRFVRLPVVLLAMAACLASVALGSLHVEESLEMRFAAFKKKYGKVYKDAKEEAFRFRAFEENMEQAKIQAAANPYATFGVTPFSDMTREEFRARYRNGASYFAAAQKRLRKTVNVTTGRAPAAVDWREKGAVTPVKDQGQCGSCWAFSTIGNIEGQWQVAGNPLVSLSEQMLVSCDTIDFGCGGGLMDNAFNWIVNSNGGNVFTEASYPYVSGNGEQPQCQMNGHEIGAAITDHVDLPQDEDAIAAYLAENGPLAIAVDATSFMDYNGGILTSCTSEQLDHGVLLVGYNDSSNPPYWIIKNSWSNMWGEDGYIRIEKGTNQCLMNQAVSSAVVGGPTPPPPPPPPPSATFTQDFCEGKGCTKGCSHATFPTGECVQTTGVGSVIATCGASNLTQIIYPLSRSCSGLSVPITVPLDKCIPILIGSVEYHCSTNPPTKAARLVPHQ
Chain of Rhodesain (Trypanosoma brucei rhodesiense) (Q95PM0 1-450): as the sequence (Q95PM0 whole entry) above

| SMILES | IC50 (L6; Rattus norvegicus, L6, 72 h) [nM] | selectivity ratio [1] | Ki (Rhodesain) [nM] | Ki (Procathepsin L) [nM] | Ratio Ki [2] | IC50 [3, 11] [nM] | also measured |
| --- | --- | --- | --- | --- | --- | --- | --- |
| N#CC1(NC(=O)[C@@H]2Cc3ccc(c(Cl)c3)OC/C=C/COc3cc4ccccc4cc3C(=O)N2)CC1 (mixture of isomers) | 43800 | 87600 | 1 | 1.2 | 1.2 | 0.5 | – |
| N#CC1(NC(=O)[C@@H]2Cc3ccc(c(I)c3)OCCCCOc3cc(C(F)(F)F)ccc3C(=O)N2)CC1 | 56800 | 1890 | 57.4 | 5.8 | 0.1 | 30 | – |
| CC(C)(C)c1cc2nn1CC/C=C/COc1ccc(cc1Cl)C[C@@H](C(=O)NC1(C#N)CC1)NC2=O | 38500 | 64200 | 18 | 2.3 | 0.1 | 0.6 | – |
| N#CC1(NC(=O)[C@@H]2Cc3ccc(c(Cl)c3)OC/C=C/CCn3nc(cc3-c3ccccc3)C(=O)N2)CC1 | 40000 | 66700 | 5.2 | 55.7 | 11 | 0.6 | – |
| N#CC1(NC(=O)[C@@H]2Cc3ccc(c(-c4cc[nH]n4)c3)OCCCCOc3cc(C(F)(F)F)ccc3C(=O)N2)CC1 | > 100000 | – | – | 1360 | – | 140 | inhibition [4]: 45% |
| N#CC1(NC(=O)[C@@H]2Cc3ccc(c(-c4cc[nH]n4)c3)OCCCCOc3ccccc3C(=O)N2)CC1 | 86500 | 70 | 1090 | 1110 | 1 | 1230 | – |
| N#CC1(NC(=O)[C@@H]2Cc3ccc(c(Cl)c3)OC/C=C/COc3cc(C(F)(F)F)ccc3C(=O)N2)CC1 | 37000 | 18500 | 20.2 | 2.4 | 0.1 | 2 | growth inhibition (GI) [5]: Active |
| N#CC1(NC(=O)[C@@H]2Cc3ccc(c(Cl)c3)OCC#CCOc3c(F)cc(F)cc3C(=O)N2)CC1 (single isomer, unassigned; atropisomer 2) [listing 1 of 2 here] | – | – | – | – | 0.3 | – | – |
| N#CC1(NC(=O)[C@@H]2Cc3ccc(c(I)c3)OC/C=C/COc3ccccc3C(=O)N2)CC1 | – | – | 2.5 | – | – | – | – |
| N#CC1(NC(=O)[C@@H]2Cc3ccc(c(-c4cncnc4)c3)OCCCCOc3cc(C(F)(F)F)ccc3C(=O)N2)CC1 | > 100000 | – | > 20000 | 6390 | – | 509 | – |
| N#CC1(NC(=O)[C@@H]2Cc3ccc(c(Cl)c3)OC/C=C/CCn3nc(cc3C3CC3)C(=O)N2)CC1 | 60600 | 12100 | 17.2 | 2.5 | 0.1 | 5 | growth inhibition (GI) [5]: Active |
| Cc1cc2nn1CC/C=C/COc1ccc(cc1Cl)C[C@@H](C(=O)NC1(C#N)CC1)NC2=O (mixture of isomers) | > 100000 | – | 52.4 | 40.3 | 0.8 | 6 | – |
| N#CC1(NC(=O)[C@@H]2Cc3ccc(c(Cl)c3)OC/C=C/Cn3cccc(c3=O)C(=O)N2)CC1 | > 100000 | – | > 20000 | > 20000 | – | 47800 | – |
| CS(=O)(=O)c1ccc2c(c1)C(=O)N[C@H](C(=O)NC1(C#N)CC1)Cc1ccc(c(Cl)c1)OC[C@H]1O[C@@H]1CO2 (mixture of isomers) | 84700 | 5 | 135 | 4.6 | 0.03 | 16900 | – |
| N#CC1(NC(=O)[C@@H]2Cc3ccc(c(Cl)c3)OC/C=C/COc3cc(-c4cnn(C(F)F)c4)ccc3C(=O)N2)CC1 (mixture of isomers) | 44300 | 132 | 5.4 | 7.4 | 1.4 | 336 | – |
| N#CC1(NC(=O)[C@@H]2Cc3ccc(c(Cl)c3)OCC#CCOc3c(F)cc(F)cc3C(=O)N2)CC1 (single isomer, unassigned; atropisomer 1) [listing 1 of 2 here] | – | – | – | – | 0.3 | – | – |
| N#CC1(NC(=O)[C@@H]2Cc3ccc(c(Cl)c3)OC/C=C/COc3ccc(-c4ccc(F)cc4)cc3C(=O)N2)CC1 (mixture of isomers) | 45300 | 131 | 2 | 15.5 | 7.8 | 347 | – |
| N#CC1(NC(=O)[C@@H]2Cc3ccc(c(-c4cccnc4)c3)OCCCCOc3cc(C(F)(F)F)ccc3C(=O)N2)CC1 | 72200 | 4010 | 751 | 824 | 1.1 | 18 | – |
| N#CC1(NC(=O)[C@@H]2Cc3ccc(c(Cl)c3)OC/C=C/Cn3c(=O)c(cc4cc(Cl)ccc43)C(=O)N2)CC1 (mixture of isomers) | 16200 | 2020 | 299 | 274 | 0.9 | 8 | – |
| N#CC1(NC(=O)[C@@H]2Cc3ccc(c(Cl)c3)OCC#CCOc3c(F)cc(F)cc3C(=O)N2)CC1 (single isomer, unassigned; atropisomer 1) [listing 2 of 2 here] | 45600 | – | 80.6 | 24.1 | – | 8 | Ratio IC50 [1]: 5700 |
| N#CC1(NC(=O)[C@@H]2Cc3ccc(c(-c4cccnc4)c3)OCCCCOc3ccccc3C(=O)N2)CC1 | > 100000 | – | 837 | 997 | 1.2 | 1930 | – |
| CSc1ccc2c(c1)C(=O)N[C@H](C(=O)NC1(C#N)CC1)Cc1ccc(c(Cl)c1)OC/C=C/CO2 | – | – | – | – | – | – | concentration at 1 h [6]: 951 ng/mL; concentration at 4 h [7]: 66.4 ng/mL; Activity [8]: inactive; concentration at 16 h [9]: < 10 ng/mL |
| CS(=O)(=O)c1ccc2c(c1)C(=O)N[C@H](C(=O)NC1(C#N)CC1)Cc1ccc(c(Cl)c1)OC/C=C/CO2 | > 100000 | – | 6.1 | 3.7 | 0.6 | 332 | – |
| N#CC1(NC(=O)[C@@H]2Cc3ccc(c(Cl)c3)OC/C=C/COc3cc(-c4ccc(Cl)nc4)ccc3C(=O)N2)CC1 (mixture of isomers) | 6490 | 19 | 3 | 7.3 | 2.4 | 338 | – |
| N#CC1(NC(=O)[C@@H]2Cc3ccc(c(Cl)c3)OC/C=C/COc3ccccc3C(C(F)(F)F)N2)CC1 (some centres undefined) | – | – | 258 | 443 | – | 9500 | – |
| N#CC1(NC(=O)[C@@H]2Cc3ccc(c(Cl)c3)OCC#CCOc3c(F)cc(F)cc3C(=O)N2)CC1 (single isomer, unassigned; atropisomer 2) [listing 2 of 2 here] | – | – | 4.8 | 1.2 | – | – | IC50 (L6; l6): 47100 nM; Ratio IC50 [1]: 11775; IC50 [3]: 4 nM |
| N#CC1(NC(=O)[C@@H]2Cc3ccc(c(I)c3)OC/C=C/COc3cc(C(F)(F)F)ccc3C(=O)N2)CC1 (mixture of isomers) | 30200 | 101 | 8.7 | 5.6 | 0.6 | 300 | – |
| N#CC1(NC(=O)[C@@H]2Cc3ccc(c(Cl)c3)OCCCCOc3cc4c(cc3C(=O)N2)CCCC4)CC1 | – | – | 26 | 3 | – | – | efflux ratio at 3.5 h, 1 µM (Mdr1a): 38; efflux ratio at 3.5 h, 1 µM (MDR1): 26; IC50 [10]: 1 nM |
| N#CC1(NC(=O)[C@@H]2Cc3ccc(c(Cl)c3)OC/C=C/COc3c(F)cc(F)cc3C(=O)N2)CC1 | – | – | – | – | – | – | growth inhibition (GI) [5]: Active |
| Cn1cc(-c2cc3ccc2OCCCCOc2cc(C(F)(F)F)ccc2C(=O)N[C@H](C(=O)NC2(C#N)CC2)C3)cn1 | > 100000 | – | 870 | 676 | 0.8 | 19 | – |
